According to ChEMBL document CHEMBL1151746, “Antitumor agents 6. Synthesis, structure-activity relationships, and biological evaluation of spiro[imidazolidine-4,3'-thieno[2,3-g]quinoline]-tetraones and spiro[thieno[2,3-g]quinoline-3,5'-[1,2,4]triazinane]-tetraones with potent antiproliferative activity” (J Med Chem, 2008):

Legend:
Format in all cases: functional, cell-based
[1] = test system: SF-268; test: Antiproliferative activity against human SF-268 cells after 96 hrs by MTT assay; details: SF-268, 96 h
Outline: (§1)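 Solid-tumor cells in their specific media with 10% FCS were seeded at 5 × 10⁴ cells/mL and left to adhere 16 h. Serially diluted compound was then added (DMSO solution at 200 µM, diluted in medium). MTT viability was read 4 days later. IC50 came from linear regression against untreated controls, which grew at least three rounds, as the mean of three independent determinations.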

[2] = test system: MT4; test: Antiproliferative activity against human MT4 cells after 96 hrs by MTT assay
Outline: (§2)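 Exponentially growing cells in RPMI 1640 with 10% FCS were resuspended at 1 × 10⁵ cells/mL in RPMI containing serial dilutions of compound (DMSO solution at 200 µM, diluted in medium). After 96 h at 37 °C, viability was read by MTT. Growth was taken as % of untreated controls, which grew at least three rounds. IC50 came from linear regression, as the mean of three independent determinations.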

[3] = test system: MCF7; test: Antiproliferative activity against human MCF7 cells after 96 hrs by MTT assay; details: MCF7, 96 h; outline: as §1
[4] = test system: HeLa; test: Antiproliferative activity against human HeLa cells after 96 hrs by MTT assay; outline: as §1
[5] = test system: ACHN; test: Antiproliferative activity against human ACHN cells after 96 hrs by MTT assay; outline: as §1
[6] = test system: CCRF-CEM; test: Antiproliferative activity against human CCRF-CEM cells after 96 hrs by MTT assay; outline: as §2
[7] = test system: HT-29; test: Antiproliferative activity against human HT-29 cells after 96 hrs by MTT assay; outline: as §1
[8] = test system: CCRF-SB; test: Antiproliferative activity against human CCRF-SB cells after 96 hrs by MTT assay; outline: as §2
[9] = test system: XF498; test: Antiproliferative activity against human XF498 cells after 96 hrs by MTT assay; details: XF498, 96 h; outline: as §1

`CCCCc1ccc(N2C(=O)NC3(CSC4=C3C(=O)c3ncccc3C4=O)C2=O)cc1` (racemic) showed an IC50 [1] of 0.4 µM, an IC50 ([2]; Homo sapiens, MT4, 96 h) of 0.2 µM and an IC50 [3] of 0.07 µM. For the same compound, the IC50 [4] was 0.09 µM, the IC50 [5] was 0.05 µM and the IC50 [6] was 0.15 µM. It also gave an IC50 ([7]; Homo sapiens, HT-29, 96 h) of 0.05 µM, an IC50 [8] of 0.19 µM and an IC50 [9] of 0.95 µM.
`O=C1NNC(=O)C2(CSC3=C2C(=O)c2ncccc2C3=O)N1` (stereo in doubt; (+)-3) showed an IC50 ([2]; Homo sapiens, MT4, 96 h) of 0.55 µM and an IC50 ([7]; Homo sapiens, HT-29, 96 h) of 1.58 µM.
In the case of `O=C1C2=C(C(=O)c3ncccc31)C1(CS2)NC(=O)N(c2ccncc2)C1=O` (racemic), the IC50 [1] is reported as 1.1 µM, the IC50 ([2]; Homo sapiens, MT4, 96 h) is reported as 0.003 µM and the IC50 [3] is reported as 0.01 µM. It also gave an IC50 [4] of 0.01 µM, an IC50 [5] of 0.08 µM and an IC50 [6] of 0.002 µM. For the same compound, the IC50 ([7]; Homo sapiens, HT-29, 96 h) was 0.002 µM, the IC50 [8] was 0.001 µM and the IC50 [9] was 1.12 µM.
In the case of `O=C1NN(c2ccc(Cl)cc2)C(=O)C2(CSC3=C2C(=O)c2ncccc2C3=O)N1` (racemic), the IC50 [1] is reported as 2 µM, the IC50 ([2]; Homo sapiens, MT4, 96 h) is reported as 0.15 µM and the IC50 [3] is reported as 0.11 µM. It also gave an IC50 [4] of 0.15 µM, an IC50 [5] of 0.36 µM and an IC50 [6] of 0.05 µM. For the same compound, the IC50 ([7]; Homo sapiens, HT-29, 96 h) was 0.22 µM, the IC50 [8] was 0.051 µM and the IC50 [9] was 2.5 µM.
Work on `O=C1C2=C(C(=O)c3ncccc31)C1(CS2)NC(=O)N(c2ccccc2)C1=O` (racemic) yielded an IC50 [1] of 1.7 µM, an IC50 ([2]; Homo sapiens, MT4, 96 h) of 0.025 µM and an IC50 [3] of 0.001 µM. The IC50 [4] was 0.003 µM, the IC50 [5] was 0.021 µM and the IC50 [6] was 0.01 µM. It also gave an IC50 ([7]; Homo sapiens, HT-29, 96 h) of 0.002 µM, an IC50 [8] of 0.03 µM and an IC50 [9] of 1.51 µM.
With `Cc1ccc(N2C(=O)NC3(CSC4=C3C(=O)c3ncccc3C4=O)C2=O)cc1` (racemic) the IC50 [1] was 0.66 µM, the IC50 ([2]; Homo sapiens, MT4, 96 h) was 0.027 µM and the IC50 [3] was 0.002 µM. The IC50 [4] was 0.002 µM, the IC50 [5] was 0.012 µM and the IC50 [6] was 0.02 µM. It also gave an IC50 ([7]; Homo sapiens, HT-29, 96 h) of 0.001 µM, an IC50 [8] of 0.02 µM and an IC50 [9] of 1.35 µM.
`O=C1NC(=O)C2(CSC3=C2C(=O)c2ncccc2C3=O)N1` (single isomer, unassigned; (+)) showed an IC50 ([2]; Homo sapiens, MT4, 96 h) of 0.13 µM and an IC50 ([7]; Homo sapiens, HT-29, 96 h) of 0.19 µM.
`O=C1NNC(=O)C2(CSC3=C2C(=O)c2ncccc2C3=O)N1` (racemic) was tested, and the IC50 [1] was 4.82 µM, the IC50 [3] was 1.25 µM and the IC50 [4] was 0.98 µM. For the same compound, the IC50 [5] was 1.05 µM, the IC50 [6] was 0.45 µM and the IC50 [8] was 0.048 µM. For the same compound, the IC50 [9] was 5 µM.
Work on `O=C1NNC(=O)C2(CSC3=C2C(=O)c2ncccc2C3=O)N1` (single isomer, unassigned; (-)) yielded an IC50 ([2]; mt4) of 0.5 µM and an IC50 ([7]; ht-29) of 1.6 µM.
With `COc1ccc(N2C(=O)NC3(CSC4=C3C(=O)c3ncccc3C4=O)C2=O)cc1` (racemic) the IC50 [1] was 0.65 µM, the IC50 ([2]; Homo sapiens, MT4, 96 h) was 0.07 µM and the IC50 [3] was 0.05 µM. For the same compound, the IC50 [4] was 0.001 µM, the IC50 [5] was 0.05 µM and the IC50 [6] was 0.05 µM. The IC50 ([7]; Homo sapiens, HT-29, 96 h) was 0.002 µM, the IC50 [8] was 0.01 µM and the IC50 [9] was 0.65 µM.
With `O=C1NN(c2ccccc2)C(=O)C2(CSC3=C2C(=O)c2ncccc2C3=O)N1` (racemic) the IC50 [1] was 2.2 µM, the IC50 ([2]; Homo sapiens, MT4, 96 h) was 0.15 µM and the IC50 [3] was 0.15 µM. For the same compound, the IC50 [4] was 0.21 µM, the IC50 [5] was 0.94 µM and the IC50 [6] was 0.09 µM. It also gave an IC50 ([7]; Homo sapiens, HT-29, 96 h) of 0.55 µM, an IC50 [8] of 0.039 µM and an IC50 [9] of 4.55 µM.
For `O=C1C2=C(C(=O)c3ncccc31)C1(CS2)NC(=O)N(c2ccc(N3CCOCC3)cc2)C1=O` (racemic), the IC50 [1] was 1.98 µM, the IC50 ([2]; Homo sapiens, MT4, 96 h) was 0.8 µM and the IC50 [3] was 0.75 µM. It also gave an IC50 [4] of 0.2 µM, an IC50 [5] of 0.14 µM and an IC50 [6] of 0.6 µM. It also gave an IC50 ([7]; Homo sapiens, HT-29, 96 h) of 0.75 µM, an IC50 [8] of 0.65 µM and an IC50 [9] of 1.7 µM.
`O=C1NN(c2ccc([N+](=O)[O-])cc2)C(=O)C2(CSC3=C2C(=O)c2ncccc2C3=O)N1` (racemic) showed an IC50 [1] of 3.55 µM, an IC50 ([2]; Homo sapiens, MT4, 96 h) of 0.005 µM and an IC50 [3] of 0.55 µM. It also gave an IC50 [4] of 0.61 µM, an IC50 [5] of 0.65 µM and an IC50 [6] of 0.002 µM. The IC50 ([7]; Homo sapiens, HT-29, 96 h) was 1.01 µM, the IC50 [8] was 0.002 µM and the IC50 [9] was 4.8 µM.
Work on `O=C1NC(=O)C2(CSC3=C2C(=O)c2ncccc2C3=O)N1` (racemic) yielded an IC50 [1] of 3.1 µM, an IC50 [3] of 0.12 µM and an IC50 [4] of 0.15 µM. For the same compound, the IC50 [5] was 0.08 µM, the IC50 [6] was 0.12 µM and the IC50 [8] was 0.15 µM. For the same compound, the IC50 [9] was 3.12 µM.
Work on `O=C1NC(=O)C2(CSC3=C2C(=O)c2ncccc2C3=O)N1` (stereo in doubt; (-)-2) yielded an IC50 ([2]; mt4) of 0.12 µM and an IC50 ([7]; ht-29) of 0.18 µM.
